The values that follow come from ChEMBL document CHEMBL3769393, “Chiral pool synthesis and biological evaluation of C-furanosidic and acyclic LpxC inhibitors” (Eur J Med Chem, 2016).

Each structure is given as a SMILES string. Bounds are passed on as bounds.

The nature of assay [1]: Inhibition of Escherichia coli BL21(DE3) LpxC C63A mutant using UDP-3-O-(R-3-hydroxymyristoyl)-N-acetylglucosamine as substrate incubated for 30 mins by o-phthaldialdehyde-2-mercaptoethanol based fluorescence assay.
Assay [2] relates to Escherichia coli. As to the kind of experiment: Antibacterial activity against Escherichia coli BL21(DE3) cells assessed as diameter of zone of growth inhibition after overnight incubation at 37 degC by agar disc diffusion clearance assay. Type of assay: functional. The procedure, abridged:
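Overnight LB broth cultures (37 °C, 200 rpm); 150 µL spread on LB agar. 6 mm filter discs loaded with 15 µL of 10 mM compound in DMSO. DMSO disc as negative control, CHIR-090 as positive control. Plates kept overnight at 37 °C, then diameter of the growth-inhibition zone measured.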

Assay [3] deals with Escherichia coli. As to the kind of experiment: Antibacterial activity against envA mutant Escherichia coli D22 cells assessed as diameter of zone of growth inhibition after overnight incubation at 37 degC by agar disc diffusion clearance assay. Type of assay: functional. The procedure, abridged: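 E. coli D22 (defective strain) grown overnight in LB broth at 37 °C, 200 rpm; 150 µL of overnight suspension spread on LB agar. 6 mm filter paper discs loaded with 15 µL compound (10 mM in DMSO); DMSO disc as negative control, CHIR-090 as positive control. Plates incubated overnight at 37 °C; growth-inhibition zone diameter measured.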
(In general: Agar diffusion results depend on both activity and mobility in agar.)

Assay [4] can be described thus: Inhibition of Escherichia coli BL21(DE3) LpxC C63A mutant using UDP-3-O-(R-3-hydroxymyristoyl)-N-acetylglucosamine as substrate incubated for 30 mins by Cheng-Prusoff equation analysis.

`O=C(NO)[C@H]1O[C@@H](c2ccc(C#CC#Cc3ccccc3)cc2)[C@@H](O)[C@H]1O`: in assay [1], the IC50 (commonly the concentration at which inhibition is half-maximal) worked out at 32 µM. Moreover, the figures for the “diameter of the inhibition zone (DIZ)” value with Escherichia coli [2] and with Escherichia coli [3] were less than 6 mm and 9 mm, respectively. The inhibitory constant (Ki) (commonly a measure of affinity in units of concentration, obtained from inhibition or displacement) in assay [4] turned out to be 4.4 µM.
Compound `CO[C@H]1[C@@H](O)[C@@H](C(=O)NO)O[C@H]1c1ccc(C#Cc2ccc(CN3CCOCC3)cc2)cc1` returned an IC50 in assay [1] of more than 200 µM. Further, the “diameter of the inhibition zone (DIZ)” value is reported as less than 6 mm with Escherichia coli [2] and 20.5 mm in the assay with Escherichia coli [3]. Besides, the Ki in assay [4] is more than 27.6 µM.
For `O=C(NO)[C@@H]1C[C@H](O)[C@H](c2ccc(C#Cc3ccc(CN4CCOCC4)cc3)cc2)O1` the same measures were 87 µM, less than 6 mm, 15.3 mm and 12 µM.
For `O=C(NO)[C@H](CO)O[C@H](CO)c1ccc(C#CC#Cc2ccccc2)cc1` the same measures were 1.7 µM, 13.7 mm, 21.3 mm and 0.23 µM.
On the same counts, the results for `O=C(NO)[C@H](CO)O[C@@H](CO)c1ccc(C#CC#Cc2ccccc2)cc1` are 4.4 µM, 9 mm, 18 mm and 0.6 µM.
Compound `O=C(NO)[C@@H](CO)O[C@H](CO)c1ccc(C#Cc2ccc(CN3CCOCC3)cc2)cc1` gave a 50% inhibitory concentration (IC50) in assay [1] of 8 µM. Moreover, the “diameter of the inhibition zone (DIZ)” value in the assay on Escherichia coli [2] stood at 16 mm; in the assay with Escherichia coli [3], 26.1 mm. This compound also displayed a Ki in assay [4] of 1.1 µM.
For `O=C(NO)[C@@H]1O[C@@H](c2ccc(C#Cc3ccc(CN4CCOCC4)cc3)cc2)[C@@H](O)[C@H]1O`, the 50% inhibitory concentration (IC50) in assay [1] is 10 µM. In addition, the “diameter of the inhibition zone (DIZ)” value with Escherichia coli [2] is given as less than 6 mm; with Escherichia coli [3], 22.1 mm. In assay [4], the Ki amounted to 1.4 µM.
`CC1(C)O[C@@H]2[C@H](O1)[C@H](c1ccc(C#Cc3ccc(CN4CCOCC4)cc3)cc1)O[C@@H]2C(=O)NO` displayed an IC50 in assay [1] of more than 200 µM. Also, the “diameter of the inhibition zone (DIZ)” value in the assay with Escherichia coli [2] is on record as less than 6 mm; in the assay on Escherichia coli [3], 14.7 mm. In assay [4], the inhibition constant (Ki) is more than 27.6 µM.
On the same counts, the results for `O=C(NO)[C@H]1O[C@@H](c2ccc(C#Cc3ccc(CN4CCOCC4)cc3)cc2)[C@@H](O)[C@H]1O` are more than 200 µM, less than 6 mm, 13.2 mm and more than 27.6 µM.
On the same counts, the results for `O=C(NO)[C@H](CO)O[C@H](CO)c1ccc(C#Cc2ccc(CN3CCOCC3)cc2)cc1` are 2.6 µM, 9.6 mm, 20.4 mm and 0.35 µM.
On the same counts, the results for `O=C(NO)[C@H]1O[C@@H](c2ccc(C#Cc3ccccc3)cc2)[C@@H](O)[C@H]1O` are more than 200 µM, less than 6 mm, 6.5 mm and more than 27.6 µM.
The compound `O=C(NO)[C@@H]1O[C@H](c2ccc(C#Cc3ccccc3)cc2)[C@@H](O)[C@H]1O` displayed an IC50 in assay [1] of more than 200 µM. In addition, the “diameter of the inhibition zone (DIZ)” value was less than 6 mm with Escherichia coli [2] and 16.3 mm in the assay on Escherichia coli [3]. Further, in assay [4], the Ki is more than 27.6 µM.
As for `O=C(NO)[C@H](CO)O[C@@H](CO)c1ccc(C#Cc2ccccc2)cc1`, 150 µM corresponded to half-maximal inhibition in assay [1] (IC50). In addition, the “diameter of the inhibition zone (DIZ)” value turned out to be 6.8 mm in the assay with Escherichia coli [2] and 21.3 mm with Escherichia coli [3]. In assay [4], this compound gave an inhibitory constant (Ki) of 21 µM.
For `O=C(NO)[C@H](CO)O[C@H](CO)c1ccc(C#Cc2ccccc2)cc1` the same measures were more than 200 µM, less than 6 mm, 16.2 mm and more than 27.6 µM.
On to `O=C(NO)[C@@H](CO)O[C@@H](CO)c1ccc(C#Cc2ccc(CN3CCOCC3)cc2)cc1`, for which half-maximal inhibition in assay [1] (IC50) was put at 180 µM. In addition, the “diameter of the inhibition zone (DIZ)” value is recorded as less than 6 mm with Escherichia coli [2] and 20.3 mm with Escherichia coli [3]. The inhibition constant (Ki) in assay [4] is 25 µM.
As to `O=C(NO)[C@@H](CO)O[C@@H](CO)c1ccc(C#CC#Cc2ccccc2)cc1`, the IC50 in assay [1] came out at 20 µM. In addition, the “diameter of the inhibition zone (DIZ)” value was determined as 7.1 mm in the assay with Escherichia coli [2] and 10.5 mm with Escherichia coli [3]. In assay [4], this compound yielded an inhibition constant (Ki) of 2.7 µM.
With `O=C(NO)[C@@H](CO)O[C@@H](CO)c1ccc(C#Cc2ccccc2)cc1`, the IC50 in assay [1] was more than 200 µM. Moreover, the “diameter of the inhibition zone (DIZ)” value in the assay on Escherichia coli [2] was less than 6 mm; in the assay on Escherichia coli [3] it was 9.3 mm. Besides, the Ki in assay [4] was more than 27.6 µM.
On to `CO[C@@H]1[C@H](O)[C@H](c2ccc(C#Cc3ccc(CN4CCOCC4)cc3)cc2)O[C@@H]1C(=O)NO`, for which the IC50 in assay [1] was more than 200 µM. In addition, the “diameter of the inhibition zone (DIZ)” value is reported as less than 6 mm in the assay on Escherichia coli [2] and 11.7 mm with Escherichia coli [3]. In assay [4], this compound showed a Ki of more than 27.6 µM.
Compound `O=C(NO)[C@H]1O[C@H](c2ccc(C#Cc3ccccc3)cc2)[C@@H](O)[C@H]1O` yielded a concentration for half-maximal inhibition (IC50) in assay [1] of 43 µM. Further, the entries for the “diameter of the inhibition zone (DIZ)” value in the assay with Escherichia coli [2] and in the assay with Escherichia coli [3] were 6.8 mm and 13.6 mm, respectively. This compound also gave an inhibitory constant (Ki) in assay [4] of 5.9 µM.
For `O=C(NO)[C@@H]1O[C@@H](c2ccc(C#Cc3ccccc3)cc2)[C@@H](O)[C@H]1O` the same measures were 24 µM, less than 6 mm, 18 mm and 3.3 µM.
Regarding `O=C(NO)[C@@H]1O[C@H](c2ccc(C#Cc3ccc(CN4CCOCC4)cc3)cc2)[C@@H](O)[C@H]1O`, the IC50 in assay [1] worked out at 42 µM. Moreover, in the assay with Escherichia coli [2], the “diameter of the inhibition zone (DIZ)” value is on record as less than 6 mm. Also, the Ki in assay [4] is 5.8 µM.
`O=C(NO)[C@H]1O[C@H](c2ccc(C#Cc3ccc(CN4CCOCC4)cc3)cc2)[C@@H](O)[C@H]1O`: in assay [1], inhibition was half-maximal at 34 µM (IC50). Also, the “diameter of the inhibition zone (DIZ)” value with Escherichia coli [2] turned out to be 9.8 mm; in the assay with Escherichia coli [3] it was 20.2 mm. Moreover, in assay [4], the inhibitory constant (Ki) was 4.7 µM.
On the same counts, the results for `O=C(NO)[C@@H]1O[C@H](c2ccc(C#CC#Cc3ccccc3)cc2)[C@@H](O)[C@H]1O` are 5 µM, 10.7 mm, 14.5 mm and 0.69 µM.
Regarding `O=C(NO)[C@@H]1O[C@@H](c2ccc(C#CC#Cc3ccccc3)cc2)[C@@H](O)[C@H]1O`, the IC50 in assay [1] amounted to 15 µM. The entries for the “diameter of the inhibition zone (DIZ)” value with Escherichia coli [2] and with Escherichia coli [3] were less than 6 mm and 15.7 mm, respectively. Moreover, affinity in assay [4] was put at a Ki of 2.1 µM.
On the same counts, the results for `O=C(NO)[C@H](CO)O[C@@H](CO)c1ccc(C#Cc2ccc(CN3CCOCC3)cc2)cc1` are 21 µM, 14.3 mm, 27.9 mm and 2.9 µM.
Regarding `O=C(NO)c1ccc(-c2ccc(C#Cc3ccccc3)cc2)o1`, the “diameter of the inhibition zone (DIZ)” value is less than 6 mm with Escherichia coli [2] and 8 mm with Escherichia coli [3].
